Experimental data: ChEMBL document CHEMBL3734725, “Design, synthesis and preliminary biological studies of pyrrolidine derivatives as Mcl-1 inhibitors” (Bioorg Med Chem, 2015)
One block for each molecule: values may come before it.

How the values were obtained:
[1] = biological target: Induced myeloid leukemia cell differentiation protein Mcl-1 (Homo sapiens, UniProt Q07820); test: Competitive binding affinity to Mcl-1 (unknown origin) using 5-FAM-Bid-BH3 peptide preincubated for 30 mins before 5-FAM-Bid-BH3 peptide addition and measured 20 mins after 5-FAM-Bid-BH3 peptide addition by fluorescence polarization assay
Sequence of Induced myeloid leukemia cell differentiation protein Mcl-1 (Q07820 whole entry): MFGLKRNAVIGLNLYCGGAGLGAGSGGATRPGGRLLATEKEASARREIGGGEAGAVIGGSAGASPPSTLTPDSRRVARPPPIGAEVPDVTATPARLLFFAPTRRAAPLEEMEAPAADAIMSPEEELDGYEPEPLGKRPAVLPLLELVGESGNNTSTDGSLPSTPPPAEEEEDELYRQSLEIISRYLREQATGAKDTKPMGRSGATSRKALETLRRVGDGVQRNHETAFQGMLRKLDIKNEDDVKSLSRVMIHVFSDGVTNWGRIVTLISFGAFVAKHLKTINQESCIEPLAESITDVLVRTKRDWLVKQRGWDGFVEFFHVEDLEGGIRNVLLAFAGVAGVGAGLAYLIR
Summary of the method: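 Mcl-1 preincubated 30 min at room temperature with compound in PBS (pH 7.3; 140 mM NaCl, 2.7 mM KCl, 1.8 mM KH₂PO₄). IC50 fitted, Ki calculated; three separate experiments.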

[2] = biological target: Bcl-2-like protein 1 (Homo sapiens, UniProt Q07817); test: Competitive binding affinity to Bcl-XL (unknown origin) using 5-FAM-Bid-BH3 peptide preincubated for 30 mins before 5-FAM-Bid-BH3 peptide addition and measured 20 mins after 5-FAM-Bid-BH3 peptide addition by fluorescence polarization assayy
Sequence of Bcl-2-like protein 1 (Q07817 whole entry): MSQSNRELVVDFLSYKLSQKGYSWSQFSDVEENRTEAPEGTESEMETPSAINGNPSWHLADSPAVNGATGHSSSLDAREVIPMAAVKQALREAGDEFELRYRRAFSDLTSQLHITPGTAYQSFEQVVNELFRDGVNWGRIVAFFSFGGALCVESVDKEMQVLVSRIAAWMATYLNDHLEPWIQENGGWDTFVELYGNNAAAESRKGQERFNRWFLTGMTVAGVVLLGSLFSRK
Summary of the method: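 Same FP competition with FAM-Bid-BH3 peptide at 10 nM final in PBS pH 7.3. Protein and compound preincubated 30 min at room temperature. Final Bcl-2 376 nM, final Bcl-XL 170 nM. Polarization read at ex 485/em 535 nm in triplicate. IC50 fitted, then converted to Ki.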

[3] = Antiproliferative activity against human PC3 cells after 48 hrs by MTT assay; format: functional, cell-based; settings: PC-3, 48 h
Summary of the method: (§1)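 Cells grown in RPMI1640 with 10% fetal bovine serum at 37 °C, 5% CO₂. Log-phase cells seeded at 5000 per well and incubated 12 h, then exposed to a range of compound concentrations for 48 h. MTT (5 mg/mL) added for 4 h, medium removed, formazan dissolved in DMSO, absorbance read. IC50 reported.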

[4] = test system: K562; test: Antiproliferative activity against human K562 cells after 48 hrs by MTT assay; format: functional, cell-based; settings: K562, 48 h; summary of the method: as §1
[5] = biological target: Apoptosis regulator Bcl-2 (Homo sapiens, UniProt P10415); test: Competitive binding affinity to Bcl-2 (unknown origin) using 5-FAM-Bid-BH3 peptide preincubated for 30 mins before 5-FAM-Bid-BH3 peptide addition and measured 20 mins after 5-FAM-Bid-BH3 peptide addition by fluorescence polarization assay
Sequence of Apoptosis regulator Bcl-2 (P10415 whole entry): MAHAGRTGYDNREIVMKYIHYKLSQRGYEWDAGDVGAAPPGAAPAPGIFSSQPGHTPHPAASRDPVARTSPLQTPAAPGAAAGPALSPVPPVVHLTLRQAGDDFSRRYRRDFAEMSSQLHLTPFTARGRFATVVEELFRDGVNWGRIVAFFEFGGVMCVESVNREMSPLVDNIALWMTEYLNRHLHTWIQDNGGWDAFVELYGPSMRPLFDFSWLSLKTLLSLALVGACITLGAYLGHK
Summary of the method: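 Same FP competition with FAM-Bid-BH3 peptide at 10 nM final in PBS pH 7.3. Protein and compound preincubated 30 min at room temperature. IC50 fitted, then converted to Ki.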

[6] = test system: MDA-MB-231; test: Antiproliferative activity against human MDA-MB-231 cells after 48 hrs by MTT assay; format: functional, cell-based; settings: MDA-MB-231, 48 h; summary of the method: as §1

Structure (SMILES): Cc1ccc(-c2ccc(O[C@H]3C[C@@H](C(=O)N[C@@H](Cc4ccccc4)C(=O)NS(=O)(=O)c4ccc(Cl)c([N+](=O)[O-])c4)N(C(=O)OC(C)(C)C)C3)cc2)cc1
Ki [2]: 8.7 µM | IC50 [3]: 13.5 µM | IC50 [4]: 22.4 µM | Ki [5]: 4.6 µM | IC50 [6]: 15.4 µM

Structure (SMILES): CC(C)(C)OC(=O)N1C[C@@H](Oc2ccc(-c3ccccc3)cc2)C[C@H]1C(=O)N[C@@H](Cc1ccc(Br)cc1)C(=O)NS(=O)(=O)c1ccc(Cl)c([N+](=O)[O-])c1
Ki [2]: 2.2 µM | IC50 [3]: 10.7 µM | IC50 [4]: 23 µM | Ki [5]: 0.93 µM | IC50 [6]: 13.6 µM

Structure (SMILES): CC(C)C[C@H](NC(=O)[C@@H]1C[C@H](Oc2ccc(-c3ccccc3)cc2)CN1C(=O)OC(C)(C)C)C(=O)O
Ki [1]: > 10 µM

Structure (SMILES): CC(C)(C)OC(=O)N1C[C@@H](Oc2ccc(-c3ccccc3)cc2)C[C@H]1C(=O)N[C@H](C(=O)O)c1ccccc1
Ki [1]: > 10 µM

Structure (SMILES): CC(C)(C)OC(=O)N1C[C@@H](Oc2ccc(-c3ccccc3)cc2)C[C@H]1C(=O)NCC(=O)O
Ki [1]: > 10 µM

Structure (SMILES): CC(C)(C)OC(=O)N1C[C@@H](Oc2ccc(Br)cc2)C[C@H]1C(=O)N[C@H](C(=O)O)c1ccccc1
Ki [1]: > 10 µM

Structure (SMILES): CC(C)(C)OC(=O)N1C[C@@H](Oc2ccc(Br)cc2)C[C@H]1C(=O)NCC(=O)O
Ki [1]: > 10 µM

Structure (SMILES): Cc1ccc(-c2ccc(O[C@H]3C[C@@H](C(=O)N[C@@H](Cc4ccc(Br)cc4)C(=O)NS(=O)(=O)c4ccc(Cl)c([N+](=O)[O-])c4)N(C(=O)OC(C)(C)C)C3)cc2)cc1
Ki [2]: 1.2 µM | IC50 [3]: 13.8 µM | IC50 [4]: 22.1 µM | Ki [5]: 0.55 µM | IC50 [6]: 14.9 µM

Structure (SMILES): CC(C)C[C@H](NC(=O)[C@@H]1C[C@H](Oc2ccc(Br)cc2)CN1C(=O)OC(C)(C)C)C(=O)O
Ki [1]: > 10 µM

Structure (SMILES): CC(C)(C)OC(=O)N1C[C@@H](Oc2ccc(-c3ccc(Cl)cc3)cc2)C[C@H]1C(=O)N[C@@H](Cc1ccc(Br)cc1)C(=O)NS(=O)(=O)c1ccc(Cl)c([N+](=O)[O-])c1
Ki [2]: 2.1 µM | IC50 [3]: 11.2 µM | IC50 [4]: 21.9 µM | Ki [5]: 0.83 µM | IC50 [6]: 15.8 µM

Structure (SMILES): Cc1cc2c(C(C)C)c(O)c(O)c(C=O)c2c(O)c1-c1c(C)cc2c(C(C)C)c(O)c(O)c(C=O)c2c1O [GOSSYPOL]
Ki [1]: 0.39 µM | Ki [2]: 0.77 µM | IC50 [3]: 5.78 µM | IC50 [4]: 5.91 µM | IC50 [6]: 9.42 µM

Results, then the molecule that gave them:

Ki [1]: > 10 µM
Structure (SMILES): CC(C)[C@H](NC(=O)[C@@H]1C[C@H](Oc2ccc(-c3ccccc3)cc2)CN1C(=O)OC(C)(C)C)C(=O)O

Ki [1]: 1.9 µM
Structure (SMILES): Cc1ccc(-c2ccc(O[C@H]3C[C@@H](C(=O)N[C@@H](Cc4ccccc4)C(=O)NS(=O)(=O)c4ccc(C)cc4)N(C(=O)OC(C)(C)C)C3)cc2)cc1

Ki [1]: > 10 µM
Structure (SMILES): CC(C)(C)OC(=O)N1C[C@@H](Oc2ccc(Br)cc2)C[C@H]1C(=O)N[C@@H](Cc1ccccc1)C(=O)O

Ki [1]: > 10 µM
Structure (SMILES): CC(C)[C@H](NC(=O)[C@@H]1C[C@H](Oc2ccc(Br)cc2)CN1C(=O)OC(C)(C)C)C(=O)O

Ki [1]: 1.2 µM
Structure (SMILES): CC(C)(C)OC(=O)N1C[C@@H](Oc2ccc(-c3ccccc3)cc2)C[C@H]1C(=O)N[C@@H](Cc1ccc(Br)cc1)C(=O)NS(=O)(=O)c1ccccc1

Ki [1]: 1.6 µM
Structure (SMILES): Cc1ccc(-c2ccc(O[C@H]3C[C@@H](C(=O)N[C@@H](Cc4ccccc4)C(=O)NS(=O)(=O)c4ccccc4)N(C(=O)OC(C)(C)C)C3)cc2)cc1

Ki [1]: 0.99 µM
Structure (SMILES): Cc1ccc(S(=O)(=O)NC(=O)[C@H](Cc2ccc(Br)cc2)NC(=O)[C@@H]2C[C@H](Oc3ccc(-c4ccccc4)cc3)CN2C(=O)OC(C)(C)C)cc1

Ki [1]: 3.2 µM
Structure (SMILES): CC(C)(C)OC(=O)N1C[C@@H](Oc2ccc(-c3ccccc3)cc2)C[C@H]1C(=O)N[C@@H](Cc1c[nH]c2ccccc12)C(=O)NS(=O)(=O)c1ccccc1

Ki [1]: 3.3 µM
Structure (SMILES): Cc1ccc(S(=O)(=O)NC(=O)[C@H](Cc2ccccc2)NC(=O)[C@@H]2C[C@H](Oc3ccc(-c4ccccc4)cc3)CN2C(=O)OC(C)(C)C)cc1

Ki [1]: 8.4 µM
Structure (SMILES): CC(C)(C)OC(=O)N1C[C@@H](Oc2ccc(-c3ccccc3)cc2)C[C@H]1C(=O)N[C@@H](Cc1ccccc1)C(=O)O
